The test system of series [1] is Rattus norvegicus. Briefly: Tmax as total radioactivity in male Sprague-Dawley rat plasma at 15 mg/kg, po administered as single dose by LC/MS/MS analysis. The format is ADME, organism-based. Set-up: dose 15 mg/kg, dosed compound name [14C]Sunitinib, route oral. Particulars: in vivo.
Another series relates to Homo sapiens. Briefly: AUC (0 to infinity) as total radioactivity in human plasma at 50 mg, po administered as single dose […] by LC/MS/MS analysis. Conditions: in vivo. The class given is ADME, organism-based. On the set-up: dose 50 mg, time infinity, route oral, dosed compound name [14C]Sunitinib. The method in brief:
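Open-label phase I study in 8 subjects given one 50 mg oral dose of [14C]sunitinib (100 µCi). Plasma total radioactivity was counted by scintillation on triplicate 0.25 mL aliquots. Sunitinib was quantified by LC-MS-MS. Noncompartmental analysis: Cmax read directly, terminal t½ = ln(2)/slope of the log-concentration regression, AUC by linear trapezoidal rule to the last detectable concentration.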

The next series has as its system Spleen. Briefly: Drug concentration in male albino rat spleen assessed as radioactivity per gram of tissue at 20 mg/kg administered as single dose via gastric gavage measured after 72 hrs by autoradiographic analysis. The format is ADME, organism-based. Particulars: in vivo, po. On the set-up: dose 20 mg/kg, dosed compound name [14C]Sunitinib.
For series [2], the system named is Rattus norvegicus. Briefly: Drug recovery in cage residue of female Sprague-Dawley rat at 5 mg/kg, iv administered as single dose during 0 to 72 hrs by liquid scintillation counting. Set-up: dose 5 mg/kg, dosed compound name [14C]Sunitinib, route intravenous. The class given is ADME, organism-based. Particulars: in vivo.
Series [3] is described as follows: Drug concentration in male albino rat bladder assessed as radioactivity per gram of tissue at 20 mg/kg administered as single dose via gastric gavage measured after 24 hrs by autoradiographic analysis. The class given is ADME, organism-based, Urinary bladder. Particulars: in vivo, po. Set-up: dose 20 mg/kg, dosed compound name [14C]Sunitinib.

The term Tmax denotes the time from dosing to the highest level.

For `CCN(CC)CCNC(=O)c1c(C)[nH]c(/[14CH]=C2\C(=O)Nc3ccc(F)cc32)c1C.O=C(O)C[C@H](O)C(=O)O`, in the series on Rattus norvegicus [1], the Tmax is 5 h. The AUC in the series with Homo sapiens was found to be 2537.1 ng.Eq.hr/ml. For the same compound, the Radiolabel recovery in the series on Spleen is recorded as 0.2 ugequiv; with Rattus norvegicus [2] it was 1.1%; in series [3], 0.35 ugequiv.

The record behind these values is ChEMBL document CHEMBL3525900, “Pharmacokinetics, distribution, and metabolism of [14C]sunitinib in rats, monkeys, and humans” (Drug Metab Dispos, 2012).
